Measurements as given in the EternaBench riboswitch data.

Test system: MS2 coat protein
Assay: apparent Kd, MS2 coat protein; higher = weaker binding; RNA-MaP array; tryptophan 2.4 mM where present
In short: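 SNAP-549-labelled MS2 coat protein, doubled from 0.7 or 1.5 nM to 3 µM, was titrated over designs transcribed by stalled E. coli RNA polymerase on Illumina sequencing-chip clusters. Titrations were run without and then with constant ligand in 100 mM Tris-HCl pH 7.5, 80 mM KCl, 4 mM MgCl2, BSA, DTT, yeast tRNA and Tween-20. The apparent Kd is the median of filtered per-cluster fits to green signal normalised to red-channel RNA signal and control-cluster median Fmax.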

[1] = designed as: OFF switch for tryptophan, no ligand
[2] = ligand present: tryptophan, designed as: OFF switch for tryptophan
[3] = designed as: ON switch for tryptophan, no ligand
[4] = ligand present: tryptophan, designed as: ON switch for tryptophan

Sequence	apparent Kd [1] [nM]	apparent Kd [2] [nM]	apparent Kd [3] [nM]	apparent Kd [4] [nM]
CAAAGUUCGUCUCUGGUCCUCUAAUCGGCUCGAGGACCGGUACGGCCGCCACUCGCCCGACAUGAGGAUCACCCAUGUCUGUAAA	13.2	10.9	–	–
AUAAAUAAUAAAUAAAAUAAAGUGGGUGAACGAGGACCGGUACGGCCGCCACUCGGACAUGAGGAUCACCCAUGUCCAUGUGAAA	17.2	51.2	–	–
AGCCACUCGAGUGAUCCUCACGAGUGGCUACGAGGACCGGUACGGCCGCCACUCGAAUUAACAUGAGGAUCACCCAUGUAAUCAC	–	–	65.5	50.2
GAAUAAGAAUCGGCCGCCACUCACAUGAGGAUCACCCAUGUACAUGAGGAACAUGAAAAUCACCCGAGGACCGGGAUAUAUGUUC	70	66.9	–	–
AGUACAUGAGGAUCACCCAUGUAUCGGUACCGAGGACCGGUACGGCCGCCACUCGCAGGACAUGAGGAUCACCCAUGUGCCGCCG	–	–	18.9	23.8
AUUCAUGGAAACAUGACAUAGGGAUCUAGCCGAGGACCGGUACGGCCGCCACUCGCUUGGAGGCACAUGAGGAUCACCCAUGUUA	–	–	145	48.7
CGAGUGCUGUCGGCCGCCACUGCACAUGAGGAUCACCCAUGUAAAAGCUGGCUGUGACUGGUGUUCAGGACCGGGACAGGGUCUU	10.7	25.4	–	–
AAUGUAUGGCACAUGAGGAUCACCCAUGUGCGAGGACCGGUACGGCCGCCACUCGGUCCUGGGAUCUUAAUACUAUACAUUAAUG	10.9	28.2	–	–
AUAUAUACAUGAGGAUCACCCAUGUUAUUUCGAGGACCGGUACGGCCGCCACUCGAUAGAGUAGAAGUAACAUUUGUUAGAUGUA	–	–	19.7	13.9
CGAGUGAGUUCAAUCGAAUAACGGUUUUCGCGAGGACCGGUACGGCCGCCACUCGUGUGAUAUCACACAUGAGGAUCACCCAUGU	–	–	37.9	31.6
CGACUGUAAAGUCGACCGGUCAUCAAUAAUCGAGGACCGGUACGGCCGCCACUCGAUGUGAUUUCACAUGAGGAUCACCCAUGUA	–	–	23.9	22.2
UUGCCCAGUACGGCCGCCACUGUGUGCAGGGAGCCCAGGUCCACAUGAGGAUCACCCAUGUACAACAGGACCGGGUACUUGCAAU	9.36	10.6	–	–
AUUAAGGAUAUAUAGAAGGCGGAGAAGAGACGAGGACCGGUACGGCCGCCACUCGUGUUAGUUAACAUGAGGAUCACCCAUGUAA	–	–	80.6	18.7
AUGCAGAACACGGCCGCCACUCCAUGUAUACAUGAGGAUCACCCAUGUAAUUUGUAUUUUUUAUAGAGGACCGGGUGAAAUGCAA	–	–	33.5	18.2
CUACAUUUGUAGAAACCGGUCAACAUUAUUCGAGGACCGGUACGGCCGCCACUCGUAUAAUUUAAUACAUGAGGAUCACCCAUGU	–	–	14.6	15.9
GCUGUGAAGUCGGCCGCCACUGGUUAGUUUUACCUCAUGUAACAUGAGGAUCACCCAUGUAAUUUCAGGACCGGGACAACAGCAA	278	852	–	–
AGAGCAUUGACGGCCGCCACUCGUGUCACAUGAGGAUCACCCAUGUGACGGGUGAUCGCCCGGUUGAGGACCGGGUCAAUGCUCA	–	–	9.69	11.4
ACAUGAGGAUCACCCAUGUCAUGAGGUUCACGAGGACCGGUACGGCCGCCACUCGACAUGAGGGUCACCCGUGAACGGAACACCC	–	–	14.8	20
ACAUGAGGAUCACCCAUGUUAAACAGGGUGCGAGGACCGGUACGGCCGCCACUCGGACAUUAUUACGAGUGAAUGGCAACGAUGU	15.8	15.4	–	–
GGCACAUAGUCGGCCGCCACUAGAUUUUAGUGGAAUAACAUGAGGAUCACCCAUGUAUUUGGGACUAGGACCGGGACUAUGUGCC	32.8	22.2	–	–
ACGUUUUAGUCGGCCGCCACUGAUCUCAUGUUCAACAUGAGGAUCACCCAUGUACCUUUUUUUAUCAGGACCGGGACGUAAUAGA	–	–	329	62.3
AGCCACUCGAGUGAUCCUCACGAGUGGCAACGAGGACCGGUACGGCCGCCACUCGAAUAAACAUGAGGAUCACCCAUGUAAUAAU	–	–	70.5	49.1
GGUUACUCUACGGCCGCCACUGUAAAGUAAAGAUUACUGUACAUGACAUGAGGAUCACCCAUGUACAGGACCGGGUAGUGUAACC	–	–	23.1	21.5
CGAGUAGGUUCAAUCGAAUAACGGUUUUCGCGAGGACCGGUACGGCCGCCACUCGUGUGAUAUCACACAUGAGGAUCACCCAUGU	–	–	45	33.8
UAUCGUCAGACGGCCGCCACUAGAACAUGAGGAUCACCCAUGUAGGUCCUAGAUUCCUCAAUAACUAGGACCGGGUCUGACGAAU	140	97.3	–	–
ACAUUAGCCACGGCCGCCACUGCUUUAUGAUUAUAAGGAUUAAUGAACAUGAGGAUCACCCAUGUCAGGACCGGGUGCCUACCAU	–	–	29.8	29.7
GUGCCGCAUUCACAUGAGGAUCACCCAUGUCGAGGACCGGUACGGCCGCCACUCGACGUGCUUACAGGUCCUUUACGGCCCAAUA	38.1	18.8	–	–
AGAGCAUUGACGGCCGCCACUCAUGUCACAUGAGGAUCACCCAUGUGAUGGGUGAUAGCCCGGUUGAGGACCGGGUCAAUGCUCA	–	–	18.8	19.4
GAGUAGAGGACGGCCGCCACUAAACAUGAGGAUCACCCAUGUCGUGAUCCGUUACCUAGGGUAGAUAGGACCGGGUCAUGUAGUC	59.3	45.9	–	–
